In ChEMBL document CHEMBL2434944, “Novel acetamidothiazole derivatives: synthesis and in vitro anticancer evaluation” (Eur J Med Chem, 2013):

What was measured:
CAKI-1 = test: Growth inhibition of human CAKI-1 cells assessed as cell growth at 10^-5 M after 48 hrs by sulforhodamine B assay relative to control; format: functional; settings: CAKI-1, 48 h, read-out: Activity
Outline: (§1)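 NCI-60 single-dose screen at 10^-5 M. Cells grown in RPMI 1640 with 5% FBS and 2 mM L-glutamine, plated at 5,000–40,000 cells/well according to doubling time, and preincubated 24 h at 37°C, 5% CO2. Compound dissolved in DMSO and added. Exposure 48 h. Adherent cells fixed with cold TCA (10% final), suspension cells with 16% final TCA. Read-out is 0.4% SRB staining, dye solubilised in 10 mM Tris, absorbance at 515 nm. Percent growth is calculated against the time-zero plate and untreated control.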

ACHN = test: Growth inhibition of human ACHN cells assessed as cell growth at 10^-5 M after 48 hrs by sulforhodamine B assay relative to control; format: functional; settings: read-out: Activity; outline: as §1
A498 = test: Growth inhibition of human A498 cells assessed as cell growth at 10^-5 M after 48 hrs by sulforhodamine B assay relative to control; format: functional; settings: A498, 48 h, read-out: Activity; outline: as §1
OVCAR-4 = test: Growth inhibition of human OVCAR4 cells assessed as cell growth at 10^-5 M after 48 hrs by sulforhodamine B assay relative to control; format: functional; settings: OVCAR-4, 48 h, read-out: Activity; outline: as §1
SK-MEL-5 = test: Growth inhibition of human SK-MEL-5 cells assessed as cell growth at 10^-5 M after 48 hrs by sulforhodamine B assay relative to control; format: functional; settings: SK-MEL-5, 48 h, read-out: Activity; outline: as §1
M14 = test: Growth inhibition of human M14 cells assessed as cell growth at 10^-5 M after 48 hrs by sulforhodamine B assay relative to control; format: functional; settings: M14, 48 h, read-out: Activity; outline: as §1
SNB-75 = test: Growth inhibition of human SNB75 cells assessed as cell growth at 10^-5 M after 48 hrs by sulforhodamine B assay relative to control; format: functional; settings: SNB-75, 48 h, read-out: Activity; outline: as §1
SNB-19 = test: Growth inhibition of human SNB19 cells assessed as cell growth at 10^-5 M after 48 hrs by sulforhodamine B assay relative to control; format: functional; settings: SNB-19, 48 h, read-out: Activity; outline: as §1
SF-539 = test: Growth inhibition of human SF539 cells assessed as cell growth at 10^-5 M after 48 hrs by sulforhodamine B assay relative to control; format: functional; settings: SF-539, 48 h, read-out: Activity; outline: as §1
SW-620 = test: Growth inhibition of human SW620 cells assessed as cell growth at 10^-5 M after 48 hrs by sulforhodamine B assay relative to control; format: functional; settings: SW-620, 48 h, read-out: Activity
Outline: (§2)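 NCI-60 single-dose screen, 10^-5 M final. Cells grown in RPMI 1640 with 5% FBS and 2 mM L-glutamine, seeded at 5,000–40,000 cells/well by doubling time. Preincubated 24 h at 37°C, 5% CO2. Compound in DMSO, diluted in medium with gentamicin, then 48 h exposure. Fixed with cold TCA, SRB stained, A515 read. Percent growth vs untreated control, time-zero plate corrected.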

HCT-116 = test: Growth inhibition of human HCT116 cells assessed as cell growth at 10^-5 M after 48 hrs by sulforhodamine B assay relative to control; format: functional; settings: HCT-116, 48 h, read-out: Activity; outline: as §1
NCI-H522 = test: Growth inhibition of human NCI-H522 cells assessed as cell growth at 10^-5 M after 48 hrs by sulforhodamine B assay relative to control; format: functional; settings: NCI-H522, 48 h, read-out: Activity; outline: as §1
NCI-H226 = test: Growth inhibition of human NCI-H226 cells assessed as cell growth at 10^-5 M after 48 hrs by sulforhodamine B assay relative to control; format: functional; settings: NCI-H226, 48 h, read-out: Activity; outline: as §1
HOP-92 = test: Growth inhibition of human HOP92 cells assessed as cell growth at 10^-5 M after 48 hrs by sulforhodamine B assay relative to control; format: functional; settings: HOP-92, 48 h, read-out: Activity; outline: as §1
HOP-62 = test: Growth inhibition of human HOP62 cells assessed as cell growth at 10^-5 M after 48 hrs by sulforhodamine B assay relative to control; format: functional; settings: HOP-62, 48 h, read-out: Activity; outline: as §1
SR = test: Growth inhibition of human SR cells assessed as cell growth at 10^-5 M after 48 hrs by sulforhodamine B assay relative to control; format: functional; settings: read-out: Activity; outline: as §2
RPMI-8226 = test: Growth inhibition of human RPMI8226 cells assessed as cell growth at 10^-5 M after 48 hrs by sulforhodamine B assay relative to control; format: functional; settings: RPMI-8226, 48 h, read-out: Activity; outline: as §1
CCRF-CEM = test: Growth inhibition of human CCRF-CEM cells assessed as cell growth at 10^-5 M after 48 hrs by sulforhodamine B assay relative to control; format: functional; settings: read-out: Activity; outline: as §1
[1] = target: Epidermal growth factor receptor (Homo sapiens, UniProt P00533); test: Inhibition of human EGFR
[2] = target: Mitogen-activated protein kinase 1 (Homo sapiens, UniProt P28482); test: Inhibition of human MAPK1
BT-549 = test: Growth inhibition of human BT549 cells assessed as cell growth at 10^-5 M after 48 hrs by sulforhodamine B assay relative to control; format: functional; settings: BT-549, 48 h, read-out: Activity; outline: as §1
MDA-MB-231 = test: Growth inhibition of human MDA-MB-231 cells assessed as cell growth at 10^-5 M after 48 hrs by sulforhodamine B assay relative to control; format: functional; settings: MDA-MB-231, 48 h, read-out: Activity; outline: as §1
MCF7 = test: Growth inhibition of human MCF7 cells assessed as cell growth at 10^-5 M after 48 hrs by sulforhodamine B assay relative to control; format: functional; settings: MCF7, 48 h, read-out: Activity; outline: as §1
DU-145 = test: Growth inhibition of human DU145 cells assessed as cell growth at 10^-5 M after 48 hrs by sulforhodamine B assay relative to control; format: functional; settings: DU-145, 48 h, read-out: Activity; outline: as §1
RXF 393 = test: Growth inhibition of human RXF393 cells assessed as cell growth at 10^-5 M after 48 hrs by sulforhodamine B assay relative to control; format: functional; settings: RXF 393, 48 h, read-out: Activity; outline: as §1

Chain of Mitogen-activated protein kinase 1 (P28482 whole entry): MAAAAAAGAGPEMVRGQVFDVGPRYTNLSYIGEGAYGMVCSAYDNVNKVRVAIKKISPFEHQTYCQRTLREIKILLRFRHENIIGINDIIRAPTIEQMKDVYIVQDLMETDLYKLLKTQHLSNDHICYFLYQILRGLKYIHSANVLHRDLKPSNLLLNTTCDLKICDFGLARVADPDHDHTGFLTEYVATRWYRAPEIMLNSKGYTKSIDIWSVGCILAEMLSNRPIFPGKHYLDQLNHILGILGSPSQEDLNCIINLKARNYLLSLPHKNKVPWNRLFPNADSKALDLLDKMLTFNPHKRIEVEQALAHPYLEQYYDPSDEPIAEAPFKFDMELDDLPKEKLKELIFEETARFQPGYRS
Chain of Epidermal growth factor receptor (P00533 whole entry): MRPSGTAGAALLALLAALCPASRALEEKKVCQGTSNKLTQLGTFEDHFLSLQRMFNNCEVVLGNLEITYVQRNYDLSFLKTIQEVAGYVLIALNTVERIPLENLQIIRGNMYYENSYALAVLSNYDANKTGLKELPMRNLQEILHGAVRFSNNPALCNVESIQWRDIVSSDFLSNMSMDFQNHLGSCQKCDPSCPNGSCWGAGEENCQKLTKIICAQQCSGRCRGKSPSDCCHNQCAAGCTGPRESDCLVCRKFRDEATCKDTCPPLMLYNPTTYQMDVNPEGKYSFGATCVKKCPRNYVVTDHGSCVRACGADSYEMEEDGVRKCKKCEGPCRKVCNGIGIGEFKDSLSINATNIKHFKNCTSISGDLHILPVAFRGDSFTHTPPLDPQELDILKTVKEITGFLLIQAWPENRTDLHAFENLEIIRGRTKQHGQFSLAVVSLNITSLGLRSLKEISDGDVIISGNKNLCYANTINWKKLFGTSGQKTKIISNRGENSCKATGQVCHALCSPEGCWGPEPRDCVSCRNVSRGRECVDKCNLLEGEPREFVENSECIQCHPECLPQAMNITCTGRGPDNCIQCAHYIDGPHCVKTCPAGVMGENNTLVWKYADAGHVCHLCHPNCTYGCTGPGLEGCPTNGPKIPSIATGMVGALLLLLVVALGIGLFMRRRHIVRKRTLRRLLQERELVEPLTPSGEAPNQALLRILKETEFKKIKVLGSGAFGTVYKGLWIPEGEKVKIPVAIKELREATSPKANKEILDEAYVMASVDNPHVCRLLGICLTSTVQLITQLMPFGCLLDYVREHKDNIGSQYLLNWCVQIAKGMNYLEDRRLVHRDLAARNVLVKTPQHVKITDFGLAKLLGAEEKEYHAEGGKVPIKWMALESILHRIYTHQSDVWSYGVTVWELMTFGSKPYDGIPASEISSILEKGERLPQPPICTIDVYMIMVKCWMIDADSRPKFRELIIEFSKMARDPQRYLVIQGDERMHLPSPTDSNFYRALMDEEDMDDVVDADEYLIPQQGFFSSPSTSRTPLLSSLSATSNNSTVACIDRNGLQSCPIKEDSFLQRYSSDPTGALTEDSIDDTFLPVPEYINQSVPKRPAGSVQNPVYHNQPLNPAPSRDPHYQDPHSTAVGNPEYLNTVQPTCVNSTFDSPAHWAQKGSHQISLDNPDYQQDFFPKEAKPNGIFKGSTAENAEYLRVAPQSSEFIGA

Work on `Cc1ccc(-c2csc(=N)n2CC(=O)N2CCN(c3ccccc3)CC2)cc1` yielded a growth at 10 µM (CAKI-1) of 70.4%, a growth at 10 µM (ACHN) of 81.2% and a growth at 10 µM (A498) of 92.6%. The growth at 10 µM (OVCAR-4) was 88.4%, the growth at 10 µM (SK-MEL-5) was 88.2% and the growth at 10 µM (M14) was 108%. The growth at 10 µM (SNB-75) was 95.8%, the growth at 10 µM (SNB-19) was 96.6% and the growth at 10 µM (SF-539) was 100%. For the same compound, the growth at 10 µM (SW-620) was 105%, the growth at 10 µM (HCT-116) was 103% and the growth at 10 µM (NCI-H522) was 95.5%. For the same compound, the growth at 10 µM (NCI-H226) was 97.2%, the growth at 10 µM (HOP-92) was 69.2% and the growth at 10 µM (HOP-62) was 111%. For the same compound, the growth at 10 µM (SR) was 98.8%, the growth at 10 µM (RPMI-8226) was 92.4% and the growth at 10 µM (CCRF-CEM) was 103%. The Ki [1] was 2970 nM, the Ki [2] was 2090 nM and the growth at 10 µM (BT-549) was 92.6%. It also gave a growth at 10 µM (MDA-MB-231) of 78.8%, a growth at 10 µM (MCF7) of 81.4% and a growth at 10 µM (DU-145) of 104%. The growth at 10 µM (RXF 393) was 97.3%.
`N=c1scc(-c2ccc(Cl)cc2)n1CC(=O)N1CCN(c2ccccc2)CC1` was tested, and the growth at 10 µM (CAKI-1) was 93.3%, the growth at 10 µM (ACHN) was 96.1% and the growth at 10 µM (A498) was 84.9%. It also gave a growth at 10 µM (OVCAR-4) of 86.4%, a growth at 10 µM (SK-MEL-5) of 91.9% and a growth at 10 µM (M14) of 99.7%. It also gave a growth at 10 µM (SNB-75) of 78.4%, a growth at 10 µM (SNB-19) of 100% and a growth at 10 µM (SF-539) of 100%. It also gave a growth at 10 µM (SW-620) of 104%, a growth at 10 µM (HCT-116) of 101% and a growth at 10 µM (NCI-H522) of 76.9%. For the same compound, the growth at 10 µM (NCI-H226) was 92.2%, the growth at 10 µM (HOP-92) was 76.1% and the growth at 10 µM (HOP-62) was 109%. The growth at 10 µM (SR) was 88%, the growth at 10 µM (RPMI-8226) was 83.4% and the growth at 10 µM (CCRF-CEM) was 96.2%. For the same compound, the Ki [1] was 5820 nM, the Ki [2] was 501 nM and the growth at 10 µM (BT-549) was 102%. The growth at 10 µM (MDA-MB-231) was 114%, the growth at 10 µM (MCF7) was 90.8% and the growth at 10 µM (DU-145) was 114%. It also gave a growth at 10 µM (RXF 393) of 98.8%.
`N=c1scc(-c2ccccc2)n1CC(=O)N1CCN(c2ccccc2)CC1` showed a growth at 10 µM (CAKI-1) of 87.5%, a growth at 10 µM (ACHN) of 83.4% and a growth at 10 µM (A498) of 87.2%. For the same compound, the growth at 10 µM (OVCAR-4) was 90.5%, the growth at 10 µM (SK-MEL-5) was 94.8% and the growth at 10 µM (M14) was 101%. The growth at 10 µM (SNB-75) was 74.6%, the growth at 10 µM (SNB-19) was 98.6% and the growth at 10 µM (SF-539) was 97.2%. For the same compound, the growth at 10 µM (SW-620) was 101%, the growth at 10 µM (HCT-116) was 107% and the growth at 10 µM (NCI-H522) was 85.1%. For the same compound, the growth at 10 µM (NCI-H226) was 93.7%, the growth at 10 µM (HOP-92) was 59% and the growth at 10 µM (HOP-62) was 96.6%. For the same compound, the growth at 10 µM (SR) was 89.9%, the growth at 10 µM (RPMI-8226) was 92.1% and the growth at 10 µM (CCRF-CEM) was 95.8%. The Ki [1] was 4680 nM, the Ki [2] was 1730 nM and the growth at 10 µM (BT-549) was 95.5%. The growth at 10 µM (MDA-MB-231) was 95%, the growth at 10 µM (MCF7) was 95.3% and the growth at 10 µM (DU-145) was 111%. For the same compound, the growth at 10 µM (RXF 393) was 107%.
For `CC(=O)N1CCN(C(=O)Cn2c(-c3ccc(C)cc3)csc2=N)CC1`, the growth at 10 µM (CAKI-1) was 81.5%, the growth at 10 µM (ACHN) was 92.8% and the growth at 10 µM (A498) was 80.6%. For the same compound, the growth at 10 µM (OVCAR-4) was 97%, the growth at 10 µM (SK-MEL-5) was 92.1% and the growth at 10 µM (M14) was 97.9%. For the same compound, the growth at 10 µM (SNB-75) was 82.3%, the growth at 10 µM (SNB-19) was 100% and the growth at 10 µM (SF-539) was 99.9%. The growth at 10 µM (SW-620) was 97.6%, the growth at 10 µM (HCT-116) was 85.9% and the growth at 10 µM (NCI-H522) was 76.9%. The growth at 10 µM (NCI-H226) was 96%, the growth at 10 µM (HOP-92) was 60.9% and the growth at 10 µM (HOP-62) was 101%. For the same compound, the growth at 10 µM (SR) was 81.3%, the growth at 10 µM (RPMI-8226) was 82.3% and the growth at 10 µM (CCRF-CEM) was 88.2%. For the same compound, the Ki [1] was 6090 nM, the Ki [2] was 2230 nM and the growth at 10 µM (BT-549) was 104%. It also gave a growth at 10 µM (MDA-MB-231) of 75.3%, a growth at 10 µM (MCF7) of 88.9% and a growth at 10 µM (DU-145) of 110%. The growth at 10 µM (RXF 393) was 94.8%.
